Measured values pooled from the literature.

Compound	host	medium	route	dose	setting	AUC(0-t)
Cc1c(C(=O)NN2CCCCC2)nn(-c2ccc(Cl)cc2Cl)c1-c1ccc(Cl)cc1	mouse	plasma	oral	20 µmol/kg	single dose	9 µM·h
Cc1ccc(NC(=O)c2ccc(CN3CCN(C)CC3)cc2)cc1Nc1nccc(-c2cncc(-c3oncc3C)c2)n1	male C57BL/6 mouse	brain	oral	100 mg/kg/day	–	1170 ng·h/mL
C=CC(=O)N1CC2CC(n3nc(-c4ccc(C(=O)Nc5ccccn5)cc4)c4c(N)ncnc43)CC2C1 (stereo not shown)	SCID mouse	plasma	oral	0.2 mg/kg	–	8.63 ng·h/mL
Cn1ccnc1N1CCN(CC2CCN(c3nccc4[nH]c(-c5cc(F)cc(F)c5)nc34)CC2)CC1	mouse	blood	intravenous	2 mg/kg	–	7.88 µM·h
CC[C@H](C)[C@@H]1NC(=O)[C@@](C)(NC(=O)[C@H](CCCNC(=N)N)NC(=O)[C@H](CC(C)C)NC(=O)[C@@H](NC(=O)[C@H](CCC(N)=O)NC(=O)[C@H](CC(C)C)NC(C)=O)[C@@H](C)O)CCCC=CCCC[C@@](C)(C(=O)N[C@@H](CC(C)C)C(=O)N[C@@H](Cc2ccc3ccccc3c2)C(N)=O)NC(=O)[C@H](CCCNC(=N)N)NC(=O)[C@H](CCC(N)=O)NC1=O	male BALB/c mouse	plasma	intravenous	15 mg/kg	–	260000 ng·h/mL
CNC(=O)c1cc(OC)cc2c(N3CCc4c(cc(Cn5ccnc5)cc4-c4cn(C)nc4C(F)(F)F)C3=O)ccnc12	male CD-1 mouse	plasma	intravenous	3 mg/kg	–	3300 ng·h/mL
COc1nc(-c2cc(C)c(N[C@@H](C)c3cc(F)cc(F)c3)nn2)ccc1-n1cnc(C)c1	male CD-1 mouse	plasma	oral	5 mg/kg	single dose	9560 ng·h/mL
CC(C)(C)c1cc(NC(=O)Nc2ccc(Oc3ccnc4[nH]c(=O)cnc34)cc2F)n(-c2ccccc2)n1	BALB/c mouse	plasma	intravenous	2 mg/kg	–	154 µM·h
Fc1ccc(-c2nc3c(N4CCC(CN5CCOCC5)CC4)nccc3[nH]2)cc1F	mouse	blood	intravenous	2 mg/kg	–	4.17 µM·h
Cc1nc(-c2cnc(NC(C)C)n(C)c2=O)ccc1Oc1ccnc(-c2cnn(C)c2)c1	female mouse	plasma	oral	7.5 mg/kg	single dose	52600 ng·h/mL
CNC(=O)c1cc(Oc2ccc(NC(=O)Nc3ccc(Cl)c(C(F)(F)F)c3)c(F)c2)ccn1	male mouse	plasma	oral	10 mg/kg	single dose	18000 ng·h/mL
COc1ccc2nccc(N3CCc4c(cc(Cn5ccnc5)cc4-c4cn(C)nc4C(F)(F)F)C3=O)c2c1	male CD-1 mouse	plasma	oral	50 mg/kg	–	33800 ng·h/mL
CC(C)OC(=O)c1sc(Nc2ncccn2)nc1-c1cnccn1	male CD-1 mouse	plasma	oral	2.5 mg/kg	–	54 ng·h/mL
Cc1ccc2cncc(N3CCc4c(cc(Cn5ccnc5)cc4-c4cn(C)nc4C(F)(F)F)C3=O)c2c1	male CD-1 mouse	plasma	intravenous	3 mg/kg	–	3840 ng·h/mL
Cc1c(C(=O)NN2CCCCC2)nc(-c2ccc(Cl)cc2Cl)n1-c1ccc(OS(=O)(=O)CCC(F)(F)F)cc1	mouse	plasma	oral	20 µmol/kg	single dose	6.3 µM·h
CN1CCN(CC2CCN(c3nccc4[nH]c(-c5cc(F)cc(F)c5)nc34)CC2)CC1	mouse	blood	intravenous	2 mg/kg	–	2.42 µM·h
CCc1cc(OC)c2nccc(N3CCc4c(cc(Cn5ccnc5)cc4-c4cn(C)nc4C(F)(F)F)C3=O)c2c1	male CD-1 mouse	plasma	intravenous	3 mg/kg	–	3330 ng·h/mL
CCOc1ccc(Cc2cc([C@@H]3O[C@H](CO)[C@@H](O)[C@H](O)[C@H]3O)ccc2Cl)cc1	male C57BL/6 mouse	plasma	intravenous	1 mg/kg	–	680 ng·h/mL
CN1CCN(C2CCN(c3nccc4[nH]c(-c5cc(F)cc(F)c5)nc34)CC2)CC1	mouse	blood	intravenous	2 mg/kg	–	1.95 µM·h
CCn1ncc2c(Nc3ccc(OC(F)(F)F)cc3)ncnc21	male BALB/c mouse	plasma	oral	20 mg/kg	–	201 ng·h/mL
O=S(=O)(c1ccc(-c2ccc3nccc(Nc4ccncn4)c3c2)cc1)N1CCOCC1	female BALB/c mouse	brain	intraperitoneal	10 mg/kg	–	120 ng·h/mL
COc1ccc(C(O)COc2ccc(-c3csc(-c4ccc(OCC(O)c5ccc(OC)c(OC)c5)cc4)n3)cc2)cc1OC (stereo not shown)	C57BL/6 mouse	plasma	oral	10 mg/kg	–	10000 ng·h/mL
CN1CCC[C@H](CN2c3ccccc3Sc3ccccc32)C1.O=C(O)CCC(=O)O	mouse	plasma	oral	64 mg/kg	single dose	8750 ng·h/mL
COc1nc(-c2cc(C)c(N[C@@H](C)c3c(F)cc(F)cc3F)nn2)ccc1-n1cnc(C)c1	male CD-1 mouse	plasma	oral	5 mg/kg	single dose	7960 ng·h/mL
CC(C)(Nc1nc(-c2ccccn2)nc2ccccc12)c1ccccn1	female BALB/c mouse	plasma	intravenous	1 mg/kg	–	1450 ng·h/mL
CCc1cc(C(=O)NC)c2nccc(N3CCc4c(cc(Cn5ccnc5)cc4-c4cn(C)nc4C(F)(F)F)C3=O)c2c1	male CD-1 mouse	plasma	oral	150 mg/kg	–	527000 ng·h/mL
CS(=O)(=O)CCNCc1ccc(-c2ccc3ncnc(Nc4ccc(OCc5cccc(F)c5)c(Cl)c4)c3c2)o1	nude mouse	plasma	oral	100 mg/kg	single dose	97500 ng·h/mL
CNCCN(C)c1cc(C#N)cc(CCc2cc(C)cc(N)n2)c1	male BALB/c mouse	plasma	intravenous	2 mg/kg	–	180 ng·h/mL
